Compound activity deposited in PubChem BioAssay by several laboratories.
Compounds with a hit are over-represented: about 4% of the library has one in this group of screens.
OX1R antag-1 – blocks the human orexin 1 receptor; O43613; hit rate 1.8% among 330,000; OX1R-expressing cells, FRET antagonist read-out; AID 485270; inhibition, % at 6.6 µM; in the data active means inhibition mostly above about 38%, no sharp cut-off; inactive means mostly below about 40%
TAAR1 agonist – human TAAR1 agonism; activation, % at 3 µM; CHO RD-HGA16 TAAR1, Fluo-8 calcium fluorescence; vehicle wells 0%, saturating PEA agonist 100%; hit rate 0.99% among 360,000; Q96RJ0; AID 624467;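 active means activation above the mean activation of all test compounds in the run plus 3 SD, cut at about 38% in these data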
Target sequence (Q96RJ0 whole entry, looked up): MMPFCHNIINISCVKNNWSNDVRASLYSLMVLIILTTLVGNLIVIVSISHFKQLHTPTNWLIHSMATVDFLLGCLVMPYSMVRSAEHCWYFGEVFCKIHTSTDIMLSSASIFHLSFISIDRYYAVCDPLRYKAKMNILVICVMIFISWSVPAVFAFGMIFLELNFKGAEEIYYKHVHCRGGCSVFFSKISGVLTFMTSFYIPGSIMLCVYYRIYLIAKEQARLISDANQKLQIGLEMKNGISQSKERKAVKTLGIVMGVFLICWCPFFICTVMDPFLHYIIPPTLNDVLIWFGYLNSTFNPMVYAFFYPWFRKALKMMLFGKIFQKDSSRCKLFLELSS
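Test system: RD-HGA16 (CHO) cells co-expressing Gα16 and hTAAR1 / Benchmarks: DMSO vehicle as 0%, PEA at EC100 as 100% / Repeats: no replicates (n 1) / Measure: % activation from peak over basal fluorescence ratio, DMSO-to-PEA scaled / Timing: 17-24 h plating, Fluo-8 75 min 37 °C, 30 min RT / Technique: kinetic Fluo-8 calcium fluorescence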
CHO parental Ca – signal in parental CHO cells, OX1R antagonist counter-screen. parental CHO-K1, ATP-induced calcium, Fluo-8 fluorescence. inhibition, % at 5.6 µM. hit rate 0.63% among 330,000. AID 463079;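 active means inhibition above that plate's mean sample inhibition plus 3 SD, cut at about 26% in these data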
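test system = CHO parental line | reagent = ATP stimulus | measured by = intracellular calcium via Fluo-8 no-wash fluorescent dye | control set = ATP and no-ATP DMSO wells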
TAAR1 antag – human TAAR1 antagonism. Q96RJ0. CHO RD-HGA16 TAAR1, Fluo-8 calcium fluorescence, antagonist. inhibition, % at 3 µM. hit rate 1.5% among 360,000;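 active means inhibition above a per-plate cutoff, the mean inhibition of test compounds on that plate plus 3 SD, cut at about 49% in these data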
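System: RD-HGA16 CHO cells with stable hTAAR1 and Gα16 | Probe or stimulus: EC80 β-phenethylamine stimulus | Dosing: 3 µM, single point | Times: Dye loading 75 min at 37 °C, then 30 min room temperature | Measured by: Fluo-8 calcium-sensitive fluorescence | Read-out basis: % inhibition of agonist calcium response | Replicates: n of 1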
NTR1 ag – activates human neurotensin receptor 1 | P30989 | NTR1-U2OS beta-arrestin-GFP spot imaging, agonist mode | activation, % at 20 µM | hit rate 0.17% among 330,000 | AID 493036;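 active means activation at or above 40% of the spot to cytoplasm intensity ratio, with at least 20 cells analyzed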
Target sequence (P30989 whole entry, looked up): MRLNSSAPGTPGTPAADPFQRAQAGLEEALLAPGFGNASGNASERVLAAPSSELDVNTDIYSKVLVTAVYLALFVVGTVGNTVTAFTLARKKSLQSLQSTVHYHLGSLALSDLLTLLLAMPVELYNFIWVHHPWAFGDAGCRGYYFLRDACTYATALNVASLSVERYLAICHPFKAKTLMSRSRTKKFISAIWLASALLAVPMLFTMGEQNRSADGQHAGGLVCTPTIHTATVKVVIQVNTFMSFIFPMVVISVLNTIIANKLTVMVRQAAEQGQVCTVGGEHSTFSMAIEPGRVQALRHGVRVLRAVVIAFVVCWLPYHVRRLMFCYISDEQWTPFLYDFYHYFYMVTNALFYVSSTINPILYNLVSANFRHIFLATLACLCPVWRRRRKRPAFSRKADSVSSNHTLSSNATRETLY
OX1R antag-2 – human HCRTR1 antagonism; hit rate 0.43% among 330,000; CHO/OX1R cells, Fluo-8 calcium fluorescence, orexin A; AID 434989; O43613; inhibition, % at 5 µM;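 active means inhibition above its plate's threshold, mean inhibition of all tested compounds on the plate plus 3 SD, cut at about 37% in these data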
Large screens that a line does not name were inactive.

CC(C)(C)OC(=O)C[C@H]1C/C=C\C[C@H](CC(=O)N[C@H](CO)Cc2ccccc2)C(=O)N[C@H](Cc2ccccc2)COC1=O	none
CSc1ncccc1C(=O)OCC(=O)Nc1ccc(N2CCOCC2)cc1	none
Cc1ccc(CCC(=O)Nc2ccc(C)c(C)c2)o1	none
Cc1ccc(C(=O)N(C)[C@H]2C[C@H]3c4[nH]c5c(-c6ccccc6)cccc5c4CCN3C(=O)[C@H]2[C@H](C)O)cc1	none (no result: OX1R antag-1, CHO parental Ca, NTR1 ag, OX1R antag-2)
COc1ccccc1CNn1c(-c2cccc(C)c2)nc2ccccc2c1=O	OX1R antag-1 51.1
Cc1ccc(-c2nn(-c3ccccc3)cc2C(=O)Nc2ccc(C)c(S(=O)(=O)N3CCOCC3)c2)cc1	none
C[C@@H]1CN([C@H](C)CO)C(=O)CCCn2cc(nn2)CO[C@H]1CN(C)S(=O)(=O)c1ccc(Oc2ccccc2)cc1	none (no result: OX1R antag-1, CHO parental Ca, NTR1 ag, OX1R antag-2)
Cc1ccc(N=C(NOCc2ccc(Cl)cc2Cl)c2nonc2N)c(C)c1	TAAR1 antag 57
Cc1ccc(C)c(NC(=O)c2cc(C)nc3ccccc23)c1	CHO parental Ca 67
Cc1[nH]c2ccccc2c1CC(=O)Nc1ccc(Nc2ccccc2)cc1	none (no result: OX1R antag-1, CHO parental Ca, NTR1 ag, OX1R antag-2)
COc1ccccc1CNc1nc(NCc2cccc(OC)c2OC)c2sccc2n1	none (no result: OX1R antag-1, CHO parental Ca, NTR1 ag, OX1R antag-2)
COc1ccc(-c2csc(C(NC(C)=O)c3ccccc3)n2)cc1 (stereo not drawn)	none (no result: OX1R antag-1, CHO parental Ca, NTR1 ag, OX1R antag-2)
O=C(c1cc2nc(-c3ccc(F)cc3)cc(C(F)(F)F)n2n1)N1CCCCC1c1cccnc1 (stereo not drawn)	CHO parental Ca 42
CC(C)N(C(=O)c1sc2cc([N+](=O)[O-])ccc2c1Cl)C(C)C	none
O=C(O)C1=C[C@H](c2ccc(C(F)(F)F)cc2)C[C@H](OCCCCO)O1	none
Cc1ccc(Nc2nc(-c3cccnc3)cs2)cc1C	OX1R antag-1 58
COC(=O)C1=C(C)N(Cc2ccc(C(F)(F)F)cc2)C(=NCc2ccc(OC)cc2)NC1c1ccccc1C(F)(F)F (stereo not drawn)	none (no result: OX1R antag-1, CHO parental Ca, NTR1 ag, OX1R antag-2)
COc1ccc(OCC(O)CNCCOc2ccccc2OC)c(C(C)(C)C)c1 (stereo not drawn)	TAAR1 agonist 50.4
COc1ccc(NC(=O)/C=C/c2ccc(S(=O)(=O)N3CCOCC3)cc2)cc1	none
Cc1cc(F)ccc1S(=O)(=O)Nc1ccccc1C(=O)Nc1ncn[nH]1	none
COC(=O)[C@]12C[C@H](CC(=O)NCC3CCCCC3)C(=O)N(Cc3ccccc3)C1=C[C@H](C1CCCC1)O[C@@H]2C	none (no result: OX1R antag-1, CHO parental Ca, NTR1 ag, OX1R antag-2)
CCOC(=O)c1sc(C)c2c(=O)n(CC)nnc12	OX1R antag-1 63
Cc1nc2ccccc2c2c1CC(C(C)(Cl)Br)O2 (stereo not drawn)	CHO parental Ca 51
CCn1c(/C=C2\C(=O)N(C)c3ccccc32)nc2ccccc2c1=O	none
O=C(Cc1cn(Cc2ccccc2)c2ccccc12)Nc1ccc(Oc2cccnc2)cc1	none (no result: OX1R antag-1, CHO parental Ca, NTR1 ag, OX1R antag-2)
O=C(NC1=NCCS1)c1ccc([N+](=O)[O-])cc1Cl	OX1R antag-1 49
COc1cccc(OC)c1C(=O)Nn1c(-c2cccc(C)c2)nc2ccccc2c1=O	none
CC(C)(C)C1CCC(CN2C(Nc3ccccc3)=NC[C@@H]2Cc2ccccc2)CC1 (stereo partly drawn)	TAAR1 agonist 74
CC(=O)c1cc(N2CCC(C(=O)O)CC2)ccc1[N+](=O)[O-]	OX1R antag-1 67
CCCCCn1c(CNC(=O)c2cccs2)nc2ccccc21	OX1R antag-1 56
CN(C)C1=NC[C@H](Cc2ccccc2)N1CCCC1CCCCC1	TAAR1 agonist 48
O=C(N/C(=C/c1ccc([N+](=O)[O-])cc1)C(=O)N1CCOCC1)c1ccco1	OX1R antag-1 74
CCN1CCN(C(=O)c2cc(COc3ccc4ncccc4c3)on2)CC1	none
CCCn1c(SCC(=O)Nc2cccc(F)c2)nc(O)cc1=O	CHO parental Ca 40, OX1R antag-2 79
CCn1c2ccccc2c2cc(NC(=O)COc3ccccc3)ccc21	OX1R antag-1 65
C[C@H](CO)N1C[C@H](C)[C@@H](CN(C)C(=O)Nc2ccccc2)OCc2cn(nn2)CCCC1=O	none (no result: OX1R antag-1, CHO parental Ca, NTR1 ag, OX1R antag-2)
Cc1ccc(-c2csc(N3CCN(CCCn4c(C(F)(F)F)nc5ccccc54)CC3)n2)cc1	none
COc1c2ccoc2c(OC[C@@H](O)C(C)(C)O)c2oc(=O)ccc12	OX1R antag-1 62
Cc1ccc(S(=O)(=O)N(C)C)cc1NC(=O)CCNC(=O)c1ccco1	none
CC(C)(C)c1ccc(Cn2cnc(-c3ccc([N+](=O)[O-])cc3)c2)cc1	CHO parental Ca 42.3
O=S1(=O)N(Cc2ccccc2F)CCCN1Cc1c(F)cccc1Cl	CHO parental Ca 66
COC(=O)c1ccc(N2CCC(c3cc(-c4ccc(OC)cc4)n[nH]3)CC2)c([N+](=O)[O-])c1	none
CC(NS(=O)(=O)OCC(Cl)(Cl)Cl)c1ccc(C(C)(C)C)cc1 (stereo not drawn)	CHO parental Ca 64, TAAR1 antag 52 (no result: NTR1 ag)
O=C(Nc1ccc(Br)cn1)C1CCCN1S(=O)(=O)c1ccccc1 (stereo not drawn)	OX1R antag-1 49
O=C(/C=C/c1cccc(Cl)c1)NCCc1ccccc1	none
COc1ccccc1CNc1nc(NCc2ccccc2)nc2ccsc12	TAAR1 agonist 50, TAAR1 antag 95 (no result: OX1R antag-1, CHO parental Ca, NTR1 ag, OX1R antag-2)
COc1ccc(OC)c(NC(=O)c2cc(-c3cc(Cl)ccc3O)n[nH]2)c1	OX1R antag-1 101, CHO parental Ca 35, OX1R antag-2 97
O=C(O)CC1Cc2ccccc2C1C(=O)O (stereo not drawn)	none (no result: OX1R antag-1, CHO parental Ca, NTR1 ag, OX1R antag-2)
C[C@@H](C(=O)NCc1c(F)cccc1Cl)N1C(=O)N2CCc3c([nH]c4ccccc34)[C@@]2(C)C1=O	OX1R antag-1 67
c1ccc(OCCNc2ccn3nc(-c4ccc(OCCN5CCOCC5)cc4)cc3n2)cc1	TAAR1 antag 61 (no result: OX1R antag-1, CHO parental Ca, NTR1 ag, OX1R antag-2)
COc1cc(NC(=O)CSc2ccc(-c3ccccn3)nn2)cc(OC)c1	OX1R antag-1 60.2
CCOc1ccc(CN2C(=O)CC(=O)N(S(=O)(=O)c3ccc(OCC)cc3)C2=O)cc1	none
CCOc1ccc(C(=O)Nc2cc(-c3nc4ccccc4[nH]3)ccc2Cl)cc1[N+](=O)[O-]	OX1R antag-1 67.7, TAAR1 antag 53.1
CCOc1ccc(Nc2nc(N)c3ccccc3n2)cc1	none (no result: OX1R antag-1, CHO parental Ca, OX1R antag-2)
CCc1ccc([C@@H]2CC=C(C(=O)O)[C@H](c3ccc(C(C)(C)C)cc3)N2S(=O)(=O)c2ccc(C)cc2)cc1	CHO parental Ca 69.7
O=C(C[C@H]1C/C=C\CC[C@H](Cc2ccc(F)cc2)C(=O)O[C@@H](c2ccccc2)CNC1=O)N[C@H](CO)Cc1ccccc1	TAAR1 agonist 52.7, TAAR1 antag 56.4
O=C1Nc2ccc(Cl)cc2[C@@](C#CC2CC2)(C(F)(F)F)O1	CHO parental Ca 48.1 (no result: TAAR1 agonist, TAAR1 antag)
